# TRPML3 agonist: activates the human TRPML3 channel. HEK293 TRPML3-YFP, Fluo-8 calcium fluorescence; 100% = the carbachol control signal. activation, % at 3 µM. actives 0.29% (n = 220,000);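 active = activation above its plate's cutoff, the mean activation of the plate's test wells plus 3 SD, cut at about 12% in these data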
#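 Material: TRPML3-YFP stable HEK293 cells | Dosing: One concentration, 3 µM nominal, 0.3% DMSO | Timing: 125 s total fluorescence read per well | Technique: Fluo-8 calcium dye fluorescence, ex 470-495, em 515-575 nm | Measure: Percent activation from peak-to-basal fluorescence ratio, scaled between DMSO and carbachol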
# OXTR potentiator: human OXTR potentiation | P30559 | CHO-OTR cells, Fluo-8 calcium fluorescence, potentiator mode; 0% = oxytocin EC15, 100% = EC100 | activation, % at 3 µM | actives 0.061% (n = 320,000);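 active = activation above that plate's cutoff, the mean activation of tested compounds plus 3 SD, cut at about 6.6% in these data, passing the limit was not always enough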
# Target sequence (P30559 whole entry, looked up): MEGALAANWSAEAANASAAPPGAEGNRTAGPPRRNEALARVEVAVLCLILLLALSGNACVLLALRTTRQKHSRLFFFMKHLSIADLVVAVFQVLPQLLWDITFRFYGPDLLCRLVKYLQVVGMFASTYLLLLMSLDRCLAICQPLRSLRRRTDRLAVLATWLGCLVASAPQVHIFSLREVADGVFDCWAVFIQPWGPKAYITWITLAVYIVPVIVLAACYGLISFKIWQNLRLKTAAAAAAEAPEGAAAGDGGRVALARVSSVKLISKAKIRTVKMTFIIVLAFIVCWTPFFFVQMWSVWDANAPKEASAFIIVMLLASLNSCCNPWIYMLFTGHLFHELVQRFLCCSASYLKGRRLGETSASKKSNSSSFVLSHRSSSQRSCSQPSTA
#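 Assay system: CHO cell line stably expressing human OTR | Also added: Oxytocin at about EC15, sub-maximal agonist stimulus | Times: Compound 6 min at room temperature before oxytocin, 100 s read | Measured by: Fluo-8 intracellular calcium fluorescence, ex 470-495, em 515-575 nm | Controls: EC15 oxytocin alone as 0%, 75 nM oxytocin as 100%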
# TRPN1 ag: activates the zebrafish TRPN1 channel; HEK293 zebrafish TRPN1-YFP, Fluo-8 calcium fluorescence; 100% = response to 87 µM carbachol; activation, % at 3 µM; actives 0.18% (n = 220,000); AID 1424;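 active = activation above its plate's cutoff, the mean activation of test wells on that plate plus 3 SD, cut at about 19% in these data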
#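 Assay system: Zebrafish TRPN1-YFP in HEK293 cells | Incubation: Dye loading 1 h at 37 °C, then 30 min room temperature | Measured by: Kinetic Fluo-8 fluorescence, ex 470-495, em 515-575 nm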
# OXTR agonist: activates the human oxytocin receptor. P30559. CHO-OTR cells, Fluo-8 calcium fluorescence; normalized: DMSO 0%, oxytocin 100%. activation, % at 3 µM. actives 0.32% (n = 320,000);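 active = activation above the mean of all tested compounds plus 3 SD, cutoff set per screening run, cut at about 20% in these data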;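 note: peak over basal fluorescence ratio from a 100 s FLIPR kinetic read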
# V1aR counter: activates human V1a receptor in oxytocin agonist counter-screen; P37288; CHO-V1R cells, Fluo-8 calcium fluorescence, agonist mode; 0% DMSO, 100% 3 nM vasopressin; activation, % at 3 µM; actives 0.25% (n = 320,000); AID 2797;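 active = activation above the mean activation of all tested compounds plus 3 SD, per screening run, cut at about 20% in these data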;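 note: signal is peak over basal fluorescence ratio across a 100 second FLIPR read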
# TRPN1 ag 2: activates zebrafish TRPN1, counter-screen for TRPML3 agonists. shares compounds with TRPML3 agonist. HEK293 zebrafish TRPN1-YFP, Fluo-8 calcium fluorescence; scaled: carbachol wells 100%, DMSO wells 0%. activation, % at 3 µM. actives 10% (n = 310);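 active = mean activation over replicates above a set limit taken from the earlier TRPN1 channel primary screen, cut at about 19% in these data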
# TRPML3 ag conf: human TRPML3 agonism, confirmation; shares compounds with TRPML3 agonist; HEK293 TRPML3-YFP, Fluo-8 calcium fluorescence; 100% set by carbachol, 0% by DMSO; activation, % at 3 µM; actives 80% (n = 310);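 active = activation above a set limit derived from the earlier primary screen, cut at about 12% in these data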
# Hits are given with their value; 0 = inactive; - = not tested or not shown. This is a sample that favours compounds with a hit; in the whole collection about 0.58% have one here.
SMILES,TRPML3 agonist,OXTR potentiator,TRPN1 ag,OXTR agonist,V1aR counter,TRPN1 ag 2,TRPML3 ag conf
CCN(C(=O)c1cnc(OC)cc1C(F)(F)F)c1ccc(Cl)cc1Cl,39,0,0,0,0,0,47
COc1ccc2cc(C(=O)N(C)CC(=O)Nc3ccccc3Br)ccc2c1,-,0,-,0,0,-,-
Cc1ccc(NC(=O)CN2C(=O)N/C(=C/c3ccc(N4CCOCC4)cc3)C2=O)cc1,0,0,0,0,0,-,-
Cc1ccc(N/C(N)=N/c2nc(C)cc(C)n2)cc1,14.7,0,0,0,0,31.4,20.0
S=C1CCC(c2ccc(Cl)cc2)=NN1c1ccccc1,16.1,0,0,0,0,0,0
CC1=CC(=O)C(C(C)C)=C/C1=N/OS(=O)(=O)c1ccccc1,19.4,0,0,0,0,0,22.7
CC1(C)Cc2cccc(Oc3ccc(S(=O)(=O)N4CCCCC4)cn3)c2O1,19.6,0,0,0,0,0,29.6
COc1ccc(CCN2CC(C(=O)NCCc3ccccc3C(F)(F)F)CCC2=O)cc1 (stereo unspecified),-,0,-,0,0,-,-
O=C1OC/C(=C(/O)c2ccc(Cl)cc2)C1=O,-,0,-,0,0,-,-
COc1cc(/C=C2\SC(=S)N(Nc3ncc(C(F)(F)F)cc3Cl)C2=O)ccc1O,12.8,0,0,23.9,39.5,28.8,14.9
CCCNC(=O)Cn1c(=O)/c(=C\c2ccc(-c3cccc([N+](=O)[O-])c3)o2)s/c1=C\C(=O)C(C)(C)C,0,0,0,0,0,-,-
COc1ccc(C2SCCN2C(=S)Nc2ccc(F)cc2)cc1 (stereo unspecified),0,0,0,0,0,-,-
O=S(=O)(Nc1ccccc1N1CCCCC1)c1cccs1,14.1,0,0,0,0,0,33.2
COc1cc(S(=O)(=O)N(C)C2CCCCC2)c(C)cc1C,54.0,-,0,-,-,0,63.5
Cc1cccc(NC(=O)CN(CC2CCCO2)C(=O)c2cc(S(=O)(=O)N(C)C)ccc2F)c1C (stereo unspecified),-,0,-,0,0,-,-
C[C@H]1CN([C@@H](C)CO)C(=O)c2cc(NC(=O)C3CCCCC3)ccc2O[C@H]1CN(C)C(=O)Nc1ccc2c(c1)OCO2,-,0,-,0,0,-,-
COc1ccc(CCNC(=O)COc2ccc(N(C)S(=O)(=O)c3ccc(Cl)cc3)cc2)cc1,44,-,0,-,-,0,41
Fc1ccc(NC(=S)NC2CCN(Cc3ccccc3)CC2)cc1,0,0,0,0,0,-,-
COc1ccc(C2C(C(C)=O)=C(C)N=c3s/c(=C\c4cc(C)n(C)c4C)c(=O)n32)c(OC)c1 (stereo unspecified),16,0,0,35,40,28,18
O=C(NNC(=O)C1CC1)c1cc(=O)[nH]c2ccccc12,-,0,-,0,0,-,-
CC1Oc2ccccc2N(CC(=O)NCCN2CCOCC2)C1=O (stereo unspecified),-,0,-,0,0,-,-
O=C(NNC(=O)c1ccc([N+](=O)[O-])cc1C(=O)O)c1ccncc1,-,0,-,0,0,-,-
CC(C)NS(=O)(=O)c1ccc(Oc2ncc(C(F)(F)F)cc2Cl)cc1,0,0,0,0,0,-,-
CC(C)[C@H](NS(=O)(=O)c1ccccc1)C(=O)Nc1nccs1,-,0,-,0,0,-,-
COc1ccc(NC(=O)c2cc([N+](=O)[O-])ccc2O)cc1,14.5,0,0,0,0,26.1,0
SMILES,TRPML3 agonist,OXTR potentiator,TRPN1 ag,OXTR agonist,V1aR counter,TRPN1 ag 2,TRPML3 ag conf
CC(=O)Nc1ccc(S(=O)(=O)N(C)C2CCN(C)CC2)cc1,-,0,-,0,0,-,-
O=S(=O)(Nc1ccccc1N1CCCCC1)c1ccc(F)cc1,31.2,0,0,0,0,0,77.5
Cc1ccc(-n2nc3c(Cl)nnc(C)c3c2C)cc1,13,0,0,0,0,0,0
COc1ccc(S(=O)(=O)/N=C2/C=CC(=O)C(C)=C2C)cc1,0,0,0,0,0,-,-
CCOc1ccc(/C=C2/SC(=S)N(C(C(=O)O)c3ccccc3)C2=O)cc1OCC (stereo unspecified),0,-,0,-,-,-,-
CCC1CCCCN1S(=O)(=O)c1ccc(S(=O)(=O)N(Cc2ccccn2)CC2CCCO2)cc1 (stereo unspecified),28.4,0,0,0,0,0,95.6
Cc1cccc(CC2CC(=O)N(C3CCCCC3)C2=O)c1 (stereo unspecified),13,0,0,0,0,0,66
O=C(NCCOc1ccccc1F)C1CC(=O)N(Cc2ccccc2)C1 (stereo unspecified),-,0,-,0,0,-,-
COc1ccc(/C(N)=N/OC(=O)CN(C)S(=O)(=O)c2ccccc2)cc1,106,-,0,-,-,0,40
COc1ccc(CCN2C(=O)CSC2=Nc2ccc(C(C)C)cc2)cc1OC,13,0,0,0,0,0,14
COc1cc(NC(=O)Cc2nn(C)c(=O)c3ccccc23)cc(OC)c1OC,0,0,0,0,0,-,-
COc1cc(C)ccc1S(=O)(=O)N1CCCCCC1,94.5,0,0,0,0,0,33.8
CC1(C)Cc2cccc(Oc3ccc(S(=O)(=O)N4CCCC4)cn3)c2O1,0,0,0,0,0,-,-
COC(=O)c1ccc(Cl)cc1N(Cc1c(F)cccc1Cl)S(C)(=O)=O,70,0,0,0,0,0,84
CC(C)Oc1ccc(/C=N/NC(=O)C(CSCc2ccccc2)NC(=O)c2ccc([N+](=O)[O-])cc2)cc1 (stereo unspecified),53,0,0,0,0,0,78
Cc1ccc(S(=O)(=O)N(CC(=O)N2CCCCC2)c2cccc(C)c2)cc1,127,0,0,0,0,0,139
COc1cccc(N2CCN(C(=O)c3cc(C)oc3C)CC2)c1,-,0,-,0,0,-,-
CC(=O)Nc1cccc(NC(=O)COC(=O)CO/N=C(\C)c2ccc3c(c2)OCO3)c1,-,0,-,0,0,-,-
O=C1Nc2ccccc2C1C(C[N+](=O)[O-])c1ccccc1 (stereo unspecified),-,0,-,0,0,-,-
Cc1noc(C)c1COC(=O)c1cccc(S(=O)(=O)N2CCCCCC2)c1,13,0,0,0,0,0,18
N#Cc1cc2c(cc1NC(=O)CCn1cnnn1)OCO2,-,0,-,0,0,-,-
CCCOc1cc(C)c(Cl)cc1S(=O)(=O)N(CC)CC,26,0,0,0,0,0,97
CN(CCOc1ccccc1)CC(=O)Nc1ccc(S(=O)(=O)N2CCCC2)cc1,0,0,0,0,0,-,-
Oc1ccc(Cl)cc1CNCc1ccc(F)c(F)c1,-,0,-,0,0,-,-
Cc1ccc(OCC(=O)Nc2ccon2)c([N+](=O)[O-])c1,-,0,-,0,0,-,-

# Screens deposited in PubChem by The Scripps Research Institute Molecular Screening Center.
